MC4R antagonist: antagonists of human melanocortin 4 receptor (MC4R) | hit rate 0.48% among 360,000 | MC4R-expressing cells, MTII-stimulated cAMP, LANCE TR-FRET | inhibition, % at 6.5 µM;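 active = inhibition above its plate's cutoff, the mean of tested wells on that plate plus 3 SD, cut at about 29% in these data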;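 also: 0% = Melanotan II alone and 100% = Melanotan II plus saturating MCL0020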
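Assay system: U2OS-MC4R stable cell line; Also added: Melanotan II; Technique: Eu-cAMP/anti-cAMP TR-FRET, emission 671 nm; Times: 30-min compound, 1-h challenge, 1-h detection, room temperature.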
MC4R ag barr: human MC4R agonism via beta-arrestin | P32245 | U2OS MC4R beta-arrestin complementation, luminescence; percent of melanotan II response, DMSO zero | activation, % at 8.9 µM | hit rate 0.98% among 360,000;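 active = activation above a per-plate cutoff, the mean activation of sample wells on that plate plus 3 SD, cut at about 8% in these data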
ATG4B inh: blocks human ATG4B protease cleavage of LC3 substrate; Q9Y4P1; ATG4B cleavage of LC3-PLA2, NBD-HPC fluorescence, 1 h; inhibition, % at 8.33 µM; hit rate 0.51% among 340,000; in the data active = inhibition above about 40%
SMARCA2 activ: increases SMARCA2 function in MMTV reporter cells; hit rate 1% among 370,000; activation, % at 9.1 µM; MG213 cells, MMTV-luciferase reporter, dexamethasone, overnight; in the data active = activation above about 7.8%;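 also: 0% = vehicle wells and 100% = reference activator wells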
MPTP inh: inhibitors of mitochondrial permeability transition pore; inhibition, % at 10 µM; hit rate 1.4% among 360,000; AID 602449; isolated mouse mitochondria, Ca2+ swelling absorbance, 30 min;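 active = inhibition of 50% or more, scaled per plate between neutral and stimulator controls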;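 also: 0% = DMSO wells given calcium and 100% = 1 mM EGTA wells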
ATG4B confirm: ATG4B (human) inhibition, single-dose confirmed | inhibition, % at 8.33 µM | ATG4B protease fluorescent substrate cleavage assay | AID 504757 | hit rate 92% among 320 | shares compounds with ATG4B inh; in the data active = inhibition above about 39%
PLA2 counter: inhibits human PLA2, flagging false ATG4B inhibitors | purified PLA2, NBD-C6-HPC fluorescence, 45 min | inhibition, % at 8.33 µM | hit rate 66% among 1,600 | shares compounds with ATG4B inh; in the data active = inhibition above about 50%
Target sequence (P04054 whole entry, looked up): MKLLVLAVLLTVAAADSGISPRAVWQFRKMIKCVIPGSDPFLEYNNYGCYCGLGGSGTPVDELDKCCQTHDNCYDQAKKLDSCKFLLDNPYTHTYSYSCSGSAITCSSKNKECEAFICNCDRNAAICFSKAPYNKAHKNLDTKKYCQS
Active calls of the source: *; nt = not tested or not shown. The list is not random: actives were taken first. Their share in the collection is about 4.1%.

SMILES | MC4R antagonist | MC4R ag barr | ATG4B inh | SMARCA2 activ | MPTP inh | PLA2 counter | others
O=C(Cc1noc2ccccc12)Nc1ccccn1 | 3 | -1 | 14 | 3 | -2 | nt
O=C(O)c1ccccc1NS(=O)(=O)c1ccc(N/N=C/c2cccc(O)c2O)c([N+](=O)[O-])c1 | -3 | -6 | 51* | -3 | 2 | 53*
COCCN(CCOC)c1ncnc2c1cnn2-c1ccc(Cl)cc1 | -3 | -1 | -6 | -2 | -2 | nt
N#CNC(=Nc1cccc(F)c1)SCc1ccccc1 | 2 | 1 | -5 | -6 | 43 | nt
COc1ccc(Cl)cc1C(=O)NC(=S)Nc1cc(-c2nc3ccccc3[nH]2)ccc1C | -5 | -2 | 66* | 2 | 3 | 79*
Cc1cc(C)nc(N/N=C/C2=C(N3CCOCC3)C(=C\c3ccc(Cl)cc3)/CC2)n1 | 8 | -4 | -7 | -3 | 1 | nt
Cc1sc(-n2c(C)cc(/C=C3\SC(=S)NC3=O)c2C)c(C#N)c1C | -13 | -4 | 81* | -2 | 15 | 74*
O=C(CSc1nnc(-c2ccccc2)n1-c1ccc(Cl)cc1)c1ccc(Cl)cc1 | nt | nt | nt | -5 | nt | nt
Nc1nnc(Cc2ccc(Cl)cc2Cl)s1 | -3 | -2 | 71* | -1 | 0 | 76*
CCCOC(=O)c1ccc(Oc2cn[nH]c2-c2ccc(OCC(=O)NN)cc2O)cc1 | 8 | 2 | 5 | -5 | 14 | nt
COc1cc(C=NNc2ccc(S(=O)(=O)Nc3ccccc3C(=O)O)cc2[N+](=O)[O-])ccc1O | -5 | -3 | 46* | 1 | 7 | 63*
C/C(=N\NC(=O)CSc1nnc(-c2ccccc2)n1-c1ccc(C)cc1)c1ccc(-c2ccccc2)cc1 | nt | nt | nt | -3 | nt | nt
COC(=O)C[C@@H]1C[C@H]2c3cc(NC(=O)Nc4ccccc4F)ccc3O[C@H]2[C@@H](CO)O1 | nt | nt | nt | 0 | nt | nt
S=C(NCCSCc1ccc(Cl)c(Cl)c1)Nc1ccccc1 | 4 | 3 | 41* | -1 | 39 | 45 | ATG4B confirm=64*
COc1ccc(CNC(=S)Nc2ccccc2)cc1Cl | 1 | 0 | 5 | -2 | 1 | nt
O=C(COc1ccccc1[N+](=O)[O-])Nc1ccccc1N1CCCC1 | -7 | -1 | 50* | 1 | 6 | 58*
CN(C)C(=O)NC(NC(=S)Nc1ccccc1)C(Cl)(Cl)Cl (stereo not given) | 0 | -3 | -4 | 1 | -1 | nt
CCCCNC[C@@]12CO[C@H](c3ccc(Cl)cc3)N1[C@@H](c1ccc(Cl)cc1)SC2 | nt | nt | nt | -4 | nt | nt
COc1ccc(/C=C/c2onc(C)c2S(=O)(=O)N2CCC(C(=O)N3CCCCCC3)CC2)cc1 | 9 | -2 | 40* | -7 | 0 | 65*
COc1ccc(/C=N\NS(=O)(=O)c2ccc(Br)cc2)cc1COc1ccccc1[N+](=O)[O-] | 9 | 2 | -4 | -3 | -1 | nt
OC(c1cc(-c2ccc(Cl)cc2)nc2ccccc12)C1CCCCN1 (stereo not given) | -4 | 2 | 42* | -3 | 0 | 52*
Clc1cccc(Cl)c1CSc1nnc(-c2sccc2-n2cccc2)o1 | 3 | 0 | 53* | 1 | 1 | 65*
O=C(NCCN1CCC(Cc2ccccc2)CC1)C1CCCN(S(=O)(=O)c2ccccc2[N+](=O)[O-])C1 (stereo not given) | nt | nt | nt | -6 | nt | nt
O=C(O)c1cc2c(cc1NC(=O)c1ccccc1C(F)(F)F)OCCCO2 | 0 | -1 | 63* | -3 | 0 | 63*
Cc1cc(N/N=C/c2ccccc2F)nc(NCc2ccccc2)n1 | 9 | -1 | 59* | -3 | -1 | 79*
Nc1c(-c2ccccc2)c(CSc2nc3ccccc3[nH]2)nn1-c1cccc(Cl)c1 | -8 | 0 | 43* | -2 | 5 | 58*
CCN=C1NC(c2ccc(C(F)(F)F)cc2)C(C(=O)OC)=C(C)N1Cc1ccccc1C(F)(F)F (stereo not given) | nt | nt | nt | -2 | nt | nt
COc1ccc(C2=CC3=C(Br)C(=O)C(C)(OC(=O)c4cccs4)C(=O)C3=CO2)cc1 (stereo not given) | 2 | 0 | 83* | 2 | 7 | 90*
Cc1ccsc1/C=C1\CCc2ccccc2C1=O | -2 | -1 | 46* | 5 | 0 | 68*
COc1ccc(CNC(=O)C(c2ccc(C)o2)N(C(=O)c2csnn2)c2ccc(C(C)C)cc2)cc1 (stereo not given) | 0 | -1 | 43* | 1 | -2 | 41
